Measured values published in PMC3290340 (Pigment cell & melanoma research, 2012).

Assays:
[1] = tested on: A375M melanoma cells; test: MTS cell viability, A375M; format: cell-based, human; settings: value of the text (Fig. 3A, 72 hours)
Procedure, shortened: (§1)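 5×10^3 cells/well in DMEM/10% FBS, pre-grown 36 h (melanoma lines) or 72 h (FF2441 fibroblasts, FOM melanocytes). Then exposed to test compound (0.5–100 μM) or DMSO for 24, 48 or 72 h. Viability by MTS relative to vehicle-treated cells; IC50 fitted per line. Melanoma values also averaged across the six melanoma lines.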

[2] = tested on: UACC 903 melanoma cells; test: MTS cell viability, UACC 903; format: cell-based, human
Procedure, shortened: as §1

[3] = tested on: 1205 Lu melanoma cells; test: MTS cell viability, 1205 Lu; format: cell-based, human; settings: value of the text (Fig. 3A, 72 hours)
Procedure, shortened: as §1

[4] = tested on: melanoma cells; test: MTS cell viability, average/range over the melanoma cell lines; format: cell-based, human
Procedure, shortened: as §1

[5] = tested on: UACC 903 cells; test: Cellular S-1-P and ceramide content by LC-MS-MS, UACC 903; format: cell-based, human; settings: UACC 903, 2.5 and 5.0 μM, 48 hours
Procedure, shortened: (§2)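 UACC 903 or 1205 Lu cells (2.0×10^6, triplicate dishes) in DMEM/10% FBS; after 24 h, PBS-washed and treated 48 h with 2.5 or 5.0 μM test compound or DMSO. Floating cells pelleted at 500 x g, 5 min, 4 °C, PBS-washed and pooled with scraped adherent cells. Extracts assayed by LC-MS-MS for sphingosine, S-1-P and ceramides.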

[6] = tested on: 1205 Lu cells; test: Cellular S-1-P and ceramide content by LC-MS-MS, 1205 Lu; format: cell-based, human; settings: 48 hours
Procedure, shortened: as §2

[7] = tested on: UACC 903 xenografted melanoma tumors; test: Xenografted UACC 903 melanoma tumor growth; format: in vivo, nude mice; settings: UACC 903 xenograft, 100 mg/kg i.p. Mon/Wed/Fri, day 22
Procedure, shortened: (§3)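 Female nude mice, 4-6 weeks old, injected s.c. above both rib cages with 5×10^6 UACC 903 or 2.5×10^6 1205 Lu cells in 0.2 ml DMEM/10% FBS. On day 6, randomized (n=5, 10 tumors per group). Dosed i.p. at 100 mg/kg in 50 μl DMSO (or DMSO alone) Mon/Wed/Fri for 3 weeks. Tumor dimensions by calipers; body weight monitored.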

[8] = tested on: 1205 Lu xenografted melanoma tumors; test: Xenografted 1205 Lu melanoma tumor growth; format: in vivo, nude mice; settings: 1205 Lu xenograft, 100 mg/kg i.p. Mon/Wed/Fri, day 21
Procedure, shortened: as §3

[9] = tested on: UACC 903 cells; test: Cell cycle analysis; format: cell-based, human; settings: 72 h
Procedure, shortened: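 1.5×10^6 UACC 903 cells grown in 100-mm dishes, then treated 72 h with 1, 2.5 or 5.0 μM test compound or DMSO. Floating plus adherent cells collected by trypsinization and stained 30 min at 4 °C (propidium iodide 100 μg/ml, RNase A 20 μg/ml, Triton X-100 3 μg/mL in 0.1% sodium citrate). Phase distribution by FACScan.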

[10] = tested on: CYCLIN D1 in UACC 903 cells; test: Western blot of CYCLIN D1; format: cell-based, human; settings: 72 h; for Decrease in CYCLIN D1 expression: compared to DMSO
Procedure, shortened: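 UACC 903 cells treated 72 h with test compound or DMSO and lysed in HEPES pH 7.5 buffer with protease/phosphatase inhibitors. Lysates cleared at 10,000 x g, 10 min, 4 °C; 30 μg protein per lane. Blotted to PVDF and detected by ECL. Band intensity densitometry given as percent change versus DMSO-treated cells.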

[11] = tested on: A375M cells; test: Caspase-3/7 activity; format: cell-based, human; settings: 72 hours, tested 1, 2.5, 5.0 μM
Procedure, shortened: (§4)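 UACC 903, A375M or 1205 Lu cells (5×10^3/well, 96-well) exposed 72 h to test compound or DMSO. Caspase-3/7 substrate Z-DEVD-R110 (Apo-ONE kit) added 4 h before the end of treatment. Read-out is fold increase in caspase-3/7 activity over DMSO-treated cells. At least 3 independent experiments, SEM.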

[12] = tested on: UACC 903 cells; test: Caspase-3/7 activity; format: cell-based, human; settings: UACC 903, 72 hours, tested 1, 2.5, 5.0 μM
Procedure, shortened: as §4

[13] = tested on: 1205 Lu cells; test: Caspase-3/7 activity; format: cell-based, human; settings: 72 hours, tested 1, 2.5, 5.0 μM
Procedure, shortened: as §4

[14] = Body weight during i.p. treatment; format: in vivo, nude mice; settings: 100 mg/kg
[15] = target: recombinant SPHK1 (Homo sapiens, UniProt Q9NYA1); test: In vitro SphK activity assay with recombinant SPHK1; format: biochemical; settings: recombinant protein, Fig. 2B
[16] = target: T1, recombinant SPHK2 (Homo sapiens, UniProt Q9NRA0); test: In vitro SphK activity assay with recombinant SPHK2; format: biochemical; settings: Fig. 2B
T1 sequence (Q9NRA0 1-654): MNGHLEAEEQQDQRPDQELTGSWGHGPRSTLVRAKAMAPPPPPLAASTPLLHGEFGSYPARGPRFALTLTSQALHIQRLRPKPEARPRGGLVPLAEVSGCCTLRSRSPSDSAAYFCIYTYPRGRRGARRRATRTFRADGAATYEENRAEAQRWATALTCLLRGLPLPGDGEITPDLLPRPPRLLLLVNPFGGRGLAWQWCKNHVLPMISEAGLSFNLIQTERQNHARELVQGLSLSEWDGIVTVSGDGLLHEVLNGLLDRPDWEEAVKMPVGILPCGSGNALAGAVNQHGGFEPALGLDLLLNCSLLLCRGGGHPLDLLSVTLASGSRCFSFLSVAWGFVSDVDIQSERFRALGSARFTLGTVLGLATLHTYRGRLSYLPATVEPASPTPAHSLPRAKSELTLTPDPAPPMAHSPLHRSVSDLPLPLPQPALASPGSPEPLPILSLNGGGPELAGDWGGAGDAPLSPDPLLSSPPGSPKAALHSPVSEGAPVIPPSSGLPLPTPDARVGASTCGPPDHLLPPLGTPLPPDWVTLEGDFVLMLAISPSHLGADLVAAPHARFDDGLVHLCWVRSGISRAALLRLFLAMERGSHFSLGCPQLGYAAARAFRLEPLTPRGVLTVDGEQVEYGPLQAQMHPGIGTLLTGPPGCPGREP

[17] = UACC 903, 2.5 μM, compared to DMSO

Chain of recombinant SPHK1 (Q9NYA1 whole entry): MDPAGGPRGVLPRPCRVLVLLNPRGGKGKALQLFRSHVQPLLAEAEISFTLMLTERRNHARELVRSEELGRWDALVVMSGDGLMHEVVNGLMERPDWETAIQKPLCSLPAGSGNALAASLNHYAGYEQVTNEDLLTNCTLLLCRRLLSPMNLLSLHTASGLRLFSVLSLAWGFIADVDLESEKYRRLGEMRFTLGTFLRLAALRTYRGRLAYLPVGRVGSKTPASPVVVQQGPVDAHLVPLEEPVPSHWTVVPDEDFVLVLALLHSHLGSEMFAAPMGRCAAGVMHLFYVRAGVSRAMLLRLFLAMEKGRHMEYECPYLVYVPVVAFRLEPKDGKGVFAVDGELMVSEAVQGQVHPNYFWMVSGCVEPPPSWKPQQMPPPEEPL

SMILES: O=C(N/N=C/c1c(O)ccc2ccccc12)c1cc(-c2ccc3ccccc3c2)n[nH]1 [SKI-I]
- IC50 [1]: 1.3 ± 0.27 µM
- Reduction of cell viability ([2]; UACC 903, 5 μM, 72 hours): 50%
- IC50 ([2]; UACC 903, value of the text (Fig. 3A, 72 hours)): 5.72 ± 0.35 µM
- IC50 [3]: 4.89 ± 0.63 µM
- Fold more effective than SKI-II (average IC50 values) ([4]; SKI-I compared to SKI-II): ~ 10 fold
- IC50 ([4]; read-out: Average IC50 for melanoma cells, 24 h treatment): 20.6 µM
- Effect on cellular ceramide levels [5]: induced
- Effect on cellular S-1-P [6]: no significant change
- Effect on cellular ceramide levels [6]: increased
- Difference in tumor volume between vehicle control and treatment group [7]: ~ 40%
- Difference in tumor volume between vehicle control and treatment group [8]: ~ 26%
- Fold decrease of the G0/G1 cell population [9, 17]: 2.4 fold
- Fold increase of the G2/M population [9, 17]: 2.5 fold
- G2/M cell population ([9]; UACC 903, 5 μM): below detectable levels
- Decrease in CYCLIN D1 expression ([10]; UACC 903, 1 μM): 86.1%
- Decrease in CYCLIN D1 expression ([10]; UACC 903, 2.5 μM): 97.1%
- CYCLIN D1 levels ([10]; UACC 903, 5 μM): almost undetectable
- Concentration of maximal caspase-3/7 activity [11]: 2.5 µM
- Concentration of maximal caspase-3/7 activity [12]: 5 µM
- Concentration of maximal caspase-3/7 activity [13]: 5 µM
- Body weight change [14]: No weight changes

SMILES: Oc1ccc(Nc2nc(-c3ccc(Cl)cc3)cs2)cc1 [SKI-II, 2-(p-hydroxyanilino)-4-(p-chlorophenyl) thiazole]
- Inhibition of SPHK1 activity [15]: effective at inhibiting
- Inhibition of SPHK2 activity ([16]; recombinant protein): effective at inhibiting
- Selectivity SPHK1 versus SPHK2 ([16]; recombinant proteins): slightly enhanced selectivity to SPHK2
- Effect on cellular S-1-P [5]: did not effect
- Effect on cellular ceramide levels [5]: did not effect
- Difference in tumor volume between vehicle control and treatment group [7]: no effect on tumor growth
- Body weight change [14]: No weight changes
